# Assays:
# [1] = target: T1, Adenosine receptor A1 (Rattus norvegicus) (UniProt P25099); experiment: Percentage inhibition against Adenosine A1 receptor in rat brain membranes using [3H]-PIA; assay type: cell membranes; parameters: concentration or dose not given beside the values; conditions: concentration not given here
# T1 sequence (whole entry): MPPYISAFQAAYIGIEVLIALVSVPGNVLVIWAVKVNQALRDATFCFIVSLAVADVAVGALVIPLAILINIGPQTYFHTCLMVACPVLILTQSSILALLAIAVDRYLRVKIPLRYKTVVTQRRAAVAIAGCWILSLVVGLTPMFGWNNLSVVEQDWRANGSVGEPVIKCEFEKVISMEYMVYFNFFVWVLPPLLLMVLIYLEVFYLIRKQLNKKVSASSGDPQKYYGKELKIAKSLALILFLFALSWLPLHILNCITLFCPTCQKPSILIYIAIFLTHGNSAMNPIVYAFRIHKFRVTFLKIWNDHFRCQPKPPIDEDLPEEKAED
# [2] = target: T2, Adenosine A2 receptor (Rattus norvegicus) (UniProt P29276+P30543); experiment: Percent displacement at 10e-4 M against Adenosine A2 receptor in rat striatal membranes using [3H]-CGS- 21680; assay type: cell membranes; conditions: Striatum, Membrane
# How it was run: (§1)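 Rat striatal membranes, prepared with adenosine deaminase (3 units/mL) including a 30 min, 30 °C preincubation, ADA also present during radioligand incubation; [3H]CGS 21680 displacement. Test compounds from DMSO stocks, final DMSO ≤1%, at least five concentrations spanning 3 orders of magnitude.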
# Adenosine receptor A3 [3] = target: T3, Adenosine receptor A3 (Homo sapiens, UniProt P0DMS8); experiment: Binding affinity against human adenosine A3 receptor in HEK293 cells using [125I]AB-MECA […] radioligand.; assay type: cell-based
# T3 sequence (P0DMS8 whole entry): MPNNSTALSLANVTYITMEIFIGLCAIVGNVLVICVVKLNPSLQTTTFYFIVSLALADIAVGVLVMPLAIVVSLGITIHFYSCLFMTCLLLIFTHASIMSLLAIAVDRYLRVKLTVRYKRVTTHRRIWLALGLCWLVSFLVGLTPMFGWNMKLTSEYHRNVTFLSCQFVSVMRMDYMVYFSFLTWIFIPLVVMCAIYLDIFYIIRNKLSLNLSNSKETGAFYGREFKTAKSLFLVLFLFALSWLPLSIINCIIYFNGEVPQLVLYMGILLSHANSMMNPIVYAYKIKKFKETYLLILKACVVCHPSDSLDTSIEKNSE
# Adenosine receptor A3 [4] = target: T4, Adenosine receptor A3 (Rattus norvegicus, UniProt P28647); experiment: (§2) Binding affinity for [125I]AB-MECA against rat Adenosine A3 receptor
# T4 sequence (P28647 whole entry): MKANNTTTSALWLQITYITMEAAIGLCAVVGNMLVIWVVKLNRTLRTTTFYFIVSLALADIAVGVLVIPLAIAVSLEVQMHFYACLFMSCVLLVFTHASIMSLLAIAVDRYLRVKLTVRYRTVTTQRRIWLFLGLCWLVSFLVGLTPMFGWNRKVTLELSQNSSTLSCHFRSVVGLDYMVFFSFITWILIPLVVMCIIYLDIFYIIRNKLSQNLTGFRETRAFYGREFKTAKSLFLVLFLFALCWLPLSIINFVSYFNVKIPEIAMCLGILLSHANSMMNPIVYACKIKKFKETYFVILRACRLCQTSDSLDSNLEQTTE
# [5] = target: Adenylate cyclase type 2 (Rattus norvegicus) (UniProt P26769); experiment: Percent inhibition against adenylyl cyclase was measured using IB-MECA […] at 10E-6; assay type: functional; conditions: concentration not given here
# How it was run: (§3)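 Membranes from CHO cells stably expressing rat A3 receptor (grown in F-12, 10% FBS, 37 °C, 5% CO2); [α-32P]ATP added with 1 μM forskolin and papaverine as phosphodiesterase inhibitor.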
# [6] = target: Adenylate cyclase type 2 (Rattus norvegicus) (UniProt P26769); experiment: Percent inhibition against adenylyl cyclase was measured using IB-MECA […] at 10E-7; assay type: functional; conditions: concentration not given here; how it was run: as §3
# Adenosine A2 receptor = Adenosine A2 receptor (Rattus norvegicus, UniProt P29276+P30543); experiment: Binding affinity at Adenosine A2 receptor in rat striatal membranes by [3H]-CGS- 21680 displacement.; assay type: cell membranes, Striatum, Membrane; how it was run: as §1
# Adenosine receptor A1 = target: T5, Adenosine receptor A1 (Rattus norvegicus, UniProt P25099); experiment: Binding affinity at Adenosine A1 receptor in rat brain membranes by [3H]PIA displacement.; assay type: cell membranes
# T5 sequence (P25099 whole entry): T1 sequence (whole entry)
# [7] = target: T2, Adenosine A2 receptor (Rattus norvegicus); experiment: Percentage inhibition against Adenosine A2 receptor in rat striatal membranes using [3H]-CGS- 21680; assay type: cell membranes; conditions: Striatum, Membrane, concentration not given here; how it was run: as §1
# [8] = target: T1, Adenosine receptor A1 (Rattus norvegicus); experiment: Percent displacement against Adenosine A1 receptor in rat brain membranes using [3H]PIA at 10e-4 M; assay type: cell membranes
# [9] = tested on: Adenosine A1 receptor (Rattus norvegicus) / A3 receptor (Homo sapiens); experiment: Ratio of binding affinities between rA1 and human A3.
# [10] = target: T6, Adenosine receptor A3 (Homo sapiens) (UniProt P0DMS8); experiment: Binding affinity against human Adenosine A3 receptor in HEK293 cells using [125I]AB-MECA […]; assay type: cell-based
# T6 sequence (whole entry): T3 sequence (P0DMS8 whole entry)
# How it was run: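 Membranes of HEK-293 cells stably expressing human A3 receptor (0.3 mg protein/mL) in 50 mM Tris, 10 mM Mg2+, 1 mM EDTA, pH 8.0, with 0.3 nM [125I]AB-MECA final. Duplicate 1 h incubations at 25 °C, filtration over GF/B, gamma counting; nonspecific binding with 100 μM (R)-PIA; DMSO ≤1%.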
# [11] = target: T2, Adenosine A2 receptor (Rattus norvegicus); experiment: Percent inhibition against Adenosine A2 receptor in rat striatal membranes using [3H]-CGS- 21680; assay type: cell membranes; conditions: Striatum, Membrane, concentration not given here; how it was run: as §1
# [12] = target: T1, Adenosine receptor A1 (Rattus norvegicus); experiment: Percent inhibition at 10e-4 M against Adenosine A1 receptor in rat brain membranes using [3H]-PIA; assay type: cell membranes
# [13] = target: T7, Adenosine receptor A3 (Rattus norvegicus) (UniProt P28647); experiment: as §2; conditions: concentration not given here
# T7 sequence (whole entry): T4 sequence (P28647 whole entry)
# Chain of Adenylate cyclase type 2 (Rattus norvegicus) (P26769 whole entry): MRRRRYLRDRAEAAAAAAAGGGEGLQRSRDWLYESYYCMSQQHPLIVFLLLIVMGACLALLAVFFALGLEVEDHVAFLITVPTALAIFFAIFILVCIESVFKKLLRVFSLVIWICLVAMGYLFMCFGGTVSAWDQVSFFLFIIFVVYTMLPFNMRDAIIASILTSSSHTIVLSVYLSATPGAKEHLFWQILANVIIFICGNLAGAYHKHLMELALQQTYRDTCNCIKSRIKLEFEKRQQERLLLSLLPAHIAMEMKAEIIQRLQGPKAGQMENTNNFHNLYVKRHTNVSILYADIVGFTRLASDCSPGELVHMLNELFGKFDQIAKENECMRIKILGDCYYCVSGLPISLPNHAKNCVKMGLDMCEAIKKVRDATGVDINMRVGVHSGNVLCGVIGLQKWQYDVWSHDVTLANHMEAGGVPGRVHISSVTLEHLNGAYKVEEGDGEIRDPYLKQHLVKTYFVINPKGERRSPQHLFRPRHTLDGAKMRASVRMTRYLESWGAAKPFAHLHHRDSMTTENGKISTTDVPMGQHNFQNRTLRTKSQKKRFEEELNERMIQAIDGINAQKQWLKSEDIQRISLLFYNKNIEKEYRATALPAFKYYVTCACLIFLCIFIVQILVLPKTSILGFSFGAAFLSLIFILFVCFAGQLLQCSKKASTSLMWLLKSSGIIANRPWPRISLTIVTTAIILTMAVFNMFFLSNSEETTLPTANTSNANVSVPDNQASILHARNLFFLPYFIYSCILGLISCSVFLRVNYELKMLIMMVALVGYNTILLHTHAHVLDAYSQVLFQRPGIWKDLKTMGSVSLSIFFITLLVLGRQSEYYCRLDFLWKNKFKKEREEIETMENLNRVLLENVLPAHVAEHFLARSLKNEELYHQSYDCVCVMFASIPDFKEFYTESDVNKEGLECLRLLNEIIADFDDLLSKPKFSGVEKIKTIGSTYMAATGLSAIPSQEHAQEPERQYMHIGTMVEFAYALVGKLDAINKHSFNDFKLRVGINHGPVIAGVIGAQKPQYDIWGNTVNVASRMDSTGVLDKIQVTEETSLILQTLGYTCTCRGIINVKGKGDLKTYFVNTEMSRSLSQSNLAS
compound,measurement,setting,value
O=c1cc(-c2ccccc2)oc2ccc(Cl)cc12,inhibition,[1],28%
same,Displacement,[2],< 10%
OCCN(CCO)C1=NC(N2CCCCC2)c2nc(N(CCO)CCO)nc(N3CCCCC3)c2N1 (stereo unspecified),Ki,Adenosine receptor A3 [3],19 µM
Nc1nc2ncc(NCc3ccc(C(=O)NC(CCC(=O)O)C(=O)O)cc3)nc2c(=O)[nH]1 (stereo unspecified),Ki,Adenosine receptor A3 [3],28 µM
CCOc1cc(OCC)c2c(=O)c(OCC)c(-c3ccccc3)oc2c1,Ki,Adenosine receptor A3 [4],18.2 µM
same,inhibition,[5],19.1%
same,inhibition,[6],2.2%
same,Ki,Adenosine A2 receptor,3.31 µM
O=C1CC(c2ccc(O)cc2)Oc2ccccc21 (stereo unspecified) [4'-HYDROXY-FLAVANONE],Ki,Adenosine receptor A1,11.5 µM
same,Ki,Adenosine receptor A3 [3],42.8 µM
same,inhibition,[7],35%
COc1c2ccoc2cc2oc(/C=N/c3ccccc3)cc(=O)c12,Displacement,[8],< 10%
same,Ki,Adenosine receptor A3 [3],9.18 µM
same,Displacement,[2],< 10%
same,Ratio,[9],> 20
O=C1c2ccccc2OC(c2ccccc2O)C1O (stereo unspecified),Ki,Adenosine receptor A1,91.9 µM
same,inhibition,[10]; concentration not given here,27%
same,Displacement,[2],< 10%
same,Ratio,[9],< 1
C=C1C(C)C2C(Cc3ccccc3)NC(=O)C23C(OC(C)=O)/C=C\C(C)(O)CC(C)C/C=C/C3C1O (stereo unspecified),Ki,Adenosine receptor A3 [3],23 µM
COc1c2ccoc2cc2oc(/C=C/c3ccccc3)cc(=O)c12,Ki,Adenosine A2 receptor,11.5 µM
same,Ratio,[9],0.37
CCCOc1cc(OCCC)c2c(=O)c(OCCC)c(-c3ccccc3)oc2c1,Ratio,[9],3.5
CSc1sc(C(=O)NN)c2c1C=CCC2,Ki,Adenosine receptor A3 [3],13 µM
O=S(=O)(c1cccc2cnccc12)N1CCNCC1,Ki,Adenosine receptor A3 [3],25 µM
O=c1c(O)c(-c2ccccc2)oc2cc(O)cc(O)c12 [GALANGIN],Ki,Adenosine A2 receptor,0.966 µM
COc1cc(O)c2c(c1)OC(c1ccc(O)cc1)CC2=O (stereo unspecified),Ki,Adenosine A2 receptor,35.6 µM
CCOc1c2ccoc2cc2oc(/C=C/C=C/c3ccccc3)cc(=O)c12,Displacement,[8],< 10%
same,Ki,Adenosine receptor A3 [3],45.5 µM
same,Ki,Adenosine A2 receptor,167 µM
same,Ratio,[9],> 4
O=c1c(Cl)c(-c2ccccc2)oc2ccc(Cl)cc12,Ki,Adenosine receptor A3 [3],0.741 µM
same,Ki,Adenosine A2 receptor,54.5 µM
same,inhibition,[1],15%
same,Ratio,[9],> 100
CCOc1ccc(-c2oc3cc(OCC)cc(O)c3c(=O)c2OCC)c(OCC)c1,Displacement,[8],< 10%
same,Displacement,[2],< 10%
same,Ratio,[9],> 40
O=c1c(Cl)c(-c2ccccc2)oc2ccccc12,Ki,Adenosine receptor A1,2.48 µM
same,Ki,Adenosine receptor A3 [3],11.5 µM
same,Ki,Adenosine A2 receptor,25.1 µM
COc1ccc(-c2oc3cc(OC)cc(OC)c3c(=O)c2OC)c(OC)c1,Ki,Adenosine A2 receptor,46.7 µM
COc1cc(OC)c2c(=O)c(OC)c(-c3ccccc3)oc2c1,Ki,Adenosine A2 receptor,6.45 µM
CCOc1c2ccoc2cc2oc(/C=C/c3ccccc3)cc(=O)c12,Ki,Adenosine receptor A3 [4],12.3 µM
same,inhibition,[5],40.9%
same,inhibition,[6],21.2%
same,Ki,Adenosine A2 receptor,33.8 µM
O=c1cc(-c2ccccc2)oc2ccccc12 [FLAVONE],Ki,Adenosine A2 receptor,3.45 µM
COc1c2ccoc2cc2oc(C=O)cc(=O)c12,Displacement,[8],< 10%
same,inhibition,[11],25%
same,Ratio,[9],> 2
O=c1c(O)c(-c2ccc(O)cc2O)oc2cc(O)cc(O)c12 [MORIN],Ki,Adenosine A2 receptor,17.3 µM
CCOc1cc(O)c2c(=O)c(OCC)c(-c3ccccc3)oc2c1,Ki,Adenosine A2 receptor,63.8 µM
CCOc1ccc(-c2oc3cc(OCC)cc(OCC)c3c(=O)c2OCC)c(OCC)c1,Ki,Adenosine A2 receptor,26.8 µM
COc1ccc2c(c1)C(=O)[C@H](O)[C@@H](/C=C/c1ccccc1)O2 (relative stereo),Displacement,[12],< 10%
same,inhibition,[13],43%
same,inhibition,[5],39.2%
same,inhibition,[6],25.9%
same,Displacement,[2],< 10%
same,Ratio,[9],> 8
COc1cc(OC)c(-c2oc3ccccc3c(=O)c2O)c(OC)c1,Displacement,[2],< 10%
same,Ratio,[9],0.15
O=C1CC(c2ccccc2O)Oc2ccccc21 (stereo unspecified) [2'-HYDROXY-FLAVANONE],Ki,Adenosine A2 receptor,17.6 µM
O=c1ccnc2ccccn12,Ki,Adenosine receptor A3 [3],48 µM
COc1c2ccoc2cc2oc(C)cc(=O)c12 [VISNAGIN],Ki,Adenosine A2 receptor,42.4 µM
same,inhibition,[1],36%
COc1c2ccoc2cc2oc(/C=C/C=C/c3ccccc3)cc(=O)c12,Displacement,[8],< 10%
same,Displacement,[10],< 10%
same,Displacement,[2],< 10%
Cc1cc(C)c(-c2oc3ccc(Cl)cc3c(=O)c2Cl)c(C)c1,Ki,Adenosine receptor A3 [3],5.24 µM
same,inhibition,[1],37%
same,Displacement,[2],< 10%
OC12CCCCC1=Nc1ccccc12 (stereo unspecified),Ki,Adenosine receptor A3 [3],22 µM
COc1cc2oc(-c3ccc(O)cc3O)c(CC=C(C)C)c(=O)c2c(O)c1/C=C/C(C)C [ARTOCARPIN],Ki,Adenosine receptor A1,9.09 µM
same,Ki,Adenosine receptor A3 [3],4.59 µM
same,Displacement,[2],< 10%
